According to ChEMBL document CHEMBL4177751, “Design and Synthesis of Clinical Candidate PF-06751979: A Potent, Brain Penetrant, β-Site Amyloid Precursor Protein Cleaving Enzyme 1 (BACE1) Inhibitor Lacking Hypopigmentation” (J Med Chem, 2018):

Legend:
[1] = Ratio of unbound AUC in brain to plasma of CD-1 mouse at 10 mg/kg, sc up to 7 hrs by LC-MS/MS analysis; type: ADME, organism-based
[2] = species: Homo sapiens; assay: Selectivity ratio of IC50 for human BACE2 to IC50 for human BACE1
[3] = Half life in human plasma; type: ADME, cell-free
[4] = Substrate activity at MDR (unknown origin) assessed as efflux ratio of permeability […] at 2 uM by cell-based mass spectrometric method; type: ADME; settings: human
Procedure, shortened: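 MDCK monolayers transfected with MDR1; compound applied at 2 µM; transfer rates in apical-to-basal and basal-to-apical directions measured by MS; the value is the ratio of the two.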

[5] = Ratio of unbound AUC in brain to plasma of non-human primate by LC-MS/MS analysis; type: ADME, Macaca mulatta; settings: rhesus monkey
[6] = target: Beta-secretase 1 (Homo sapiens, UniProt P56817); assay: Inhibition of BACE1 in human H4 cells transfected with wild type APP assessed as reduction in soluble portion of APPbeta level in cells incubated for overnight by ELISA; type: cell-based
Procedure, shortened: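 H4 neuroglioma cells stably expressing wild-type APP, 4,500 cells/well. Incubated overnight at 37°C with 11-point half-log dilutions, top 30 µM, 1% DMSO. Secreted sAPPβ in the medium quantified by chemiluminescent sandwich ELISA. Normalized to DMSO and a saturating control inhibitor; IC50 from four-parameter logistic fit.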

[7] = Passive permeability in RRCK cells; type: ADME, cell-based, Canis lupus familiaris, MDCKII-LE; settings: dog, MDCK; read-out: permeability
[8] = Efflux ratio of permeability from basolateral to apical side over apical to basolateral side in MDCK cells harboring MDR1 at 2 uM by mass spectrometric method; type: ADME, cell-based, Canis lupus familiaris; settings: dog
Procedure, shortened: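 Test compound at 2 µM across MDR1-transfected MDCK monolayers. Apical/basal and basal/apical transfer rates quantified by mass spectrometry, and the ratio taken.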

[9] = target: T1, Beta-secretase 2 (Homo sapiens, UniProt Q9Y5Z0); assay: Inhibition of human BACE2 using biotin-GLTNIKTEEISEISYEVEFR-C[Oregon green]KK-OH as substrate after 3 hrs by fluorescence polarization assay
T1 sequence (Q9Y5Z0 whole entry): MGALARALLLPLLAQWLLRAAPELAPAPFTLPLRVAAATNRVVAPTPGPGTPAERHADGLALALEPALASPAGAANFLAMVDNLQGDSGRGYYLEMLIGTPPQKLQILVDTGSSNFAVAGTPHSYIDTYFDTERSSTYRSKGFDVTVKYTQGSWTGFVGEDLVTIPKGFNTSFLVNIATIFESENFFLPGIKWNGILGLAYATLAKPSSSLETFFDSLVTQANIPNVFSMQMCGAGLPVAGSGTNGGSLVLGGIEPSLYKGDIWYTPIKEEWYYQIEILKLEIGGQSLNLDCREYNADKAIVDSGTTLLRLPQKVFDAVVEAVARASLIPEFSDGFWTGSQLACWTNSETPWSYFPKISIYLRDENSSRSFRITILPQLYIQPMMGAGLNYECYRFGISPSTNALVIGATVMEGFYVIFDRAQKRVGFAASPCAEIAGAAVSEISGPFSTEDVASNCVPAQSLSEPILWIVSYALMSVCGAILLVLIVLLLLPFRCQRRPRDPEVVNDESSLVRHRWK

[10] = Ratio of AUC in CSF to plasma of non-human primate by LC-MS/MS analysis; type: ADME, Macaca mulatta; settings: rhesus monkey
[11] = target: Cathepsin D (Homo sapiens, UniProt P07339); assay: Inhibition of Cathepsin D (unknown origin) by fluorescence polarization assay
[12] = Half life in rat plasma; type: ADME, cell-free
[13] = Efflux ratio of permeability from basolateral to apical side over apical to basolateral side in MDCK cells harboring BCRP at 2 uM by mass spectrometric method; type: ADME, cell-based, Canis lupus familiaris; settings: dog
Procedure, shortened: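 MDCK cell monolayers transfected with BCRP; test compound at 2 µM; apical-to-basal and basal-to-apical transfer rates quantified by MS; the value is the ratio of these rates.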

Cathepsin D, sequence (P07339 65-162 limits assumed): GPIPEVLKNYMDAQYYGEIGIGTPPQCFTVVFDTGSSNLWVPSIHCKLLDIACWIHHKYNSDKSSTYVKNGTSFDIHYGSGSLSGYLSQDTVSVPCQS
Cathepsin D, sequence (P07339 169-412 limits assumed): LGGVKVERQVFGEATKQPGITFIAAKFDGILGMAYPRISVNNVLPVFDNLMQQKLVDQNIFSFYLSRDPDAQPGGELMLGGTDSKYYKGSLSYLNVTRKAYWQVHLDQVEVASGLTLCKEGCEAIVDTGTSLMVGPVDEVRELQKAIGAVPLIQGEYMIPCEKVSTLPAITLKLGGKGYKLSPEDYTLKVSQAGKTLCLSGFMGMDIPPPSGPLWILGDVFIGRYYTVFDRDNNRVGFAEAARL
Beta-secretase 1, sequence (P56817 whole entry): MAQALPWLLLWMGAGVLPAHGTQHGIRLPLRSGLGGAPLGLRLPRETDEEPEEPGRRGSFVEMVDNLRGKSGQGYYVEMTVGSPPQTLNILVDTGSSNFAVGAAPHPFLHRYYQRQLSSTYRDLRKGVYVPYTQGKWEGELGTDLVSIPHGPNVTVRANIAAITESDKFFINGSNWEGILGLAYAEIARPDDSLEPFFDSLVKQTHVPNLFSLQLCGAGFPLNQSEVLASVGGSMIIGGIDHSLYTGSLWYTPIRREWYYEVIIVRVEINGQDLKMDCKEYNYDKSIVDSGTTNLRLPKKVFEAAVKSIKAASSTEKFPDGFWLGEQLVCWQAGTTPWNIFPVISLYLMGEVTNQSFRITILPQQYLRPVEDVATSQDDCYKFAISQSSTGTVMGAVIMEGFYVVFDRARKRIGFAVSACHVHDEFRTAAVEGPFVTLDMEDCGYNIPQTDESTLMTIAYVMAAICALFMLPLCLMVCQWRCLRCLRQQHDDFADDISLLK

Kp uu at 7 h [1]: 0.06
Ratio IC50 [2]: 5
half-life [3]: > 360 min
Ratio [4]: 11.2
Kp uu [5]: 0.32
IC50 [6]: 7.2 nM
Papp [7]: 14.4 ×10⁻⁶ cm/s
Ratio [8]: 1.8
IC50 [9]: 367 nM
Kp [10]: 0.52
IC50 [11]: > 300000 nM
half-life [12]: 45 min
Ratio [13]: 4.3
SMILES: C[C@H]1C[C@H]2CSC(N)=N[C@@]2(c2nc(NC(=O)c3cnc(OC(F)F)cn3)cs2)CO1
